Data reported in ChEMBL document CHEMBL1154539, “Identification of small molecules that inhibit GSK-3beta through virtual screening” (Bioorg Med Chem Lett, 2009).
Calls of active or inactive are those of the source. The rule behind the calls is not given here.

Tests used:
[1] = target: T1, Glycogen synthase kinase-3 beta (Homo sapiens, UniProt P49841); test: Inhibition of GSK3-beta by Z'-LYTE kinase assay
Summary of the method: (§1)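 Z'-LYTE fluorescence-ratio (FRET) kinase assay with GSK-3β and its peptide substrate. Relative inhibition was plotted against increasing compound concentrations and IC50 taken from the inhibition curves. […] is percent inhibition at a single 10 µM compound concentration.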
Target sequence in this assay (P49841 whole entry): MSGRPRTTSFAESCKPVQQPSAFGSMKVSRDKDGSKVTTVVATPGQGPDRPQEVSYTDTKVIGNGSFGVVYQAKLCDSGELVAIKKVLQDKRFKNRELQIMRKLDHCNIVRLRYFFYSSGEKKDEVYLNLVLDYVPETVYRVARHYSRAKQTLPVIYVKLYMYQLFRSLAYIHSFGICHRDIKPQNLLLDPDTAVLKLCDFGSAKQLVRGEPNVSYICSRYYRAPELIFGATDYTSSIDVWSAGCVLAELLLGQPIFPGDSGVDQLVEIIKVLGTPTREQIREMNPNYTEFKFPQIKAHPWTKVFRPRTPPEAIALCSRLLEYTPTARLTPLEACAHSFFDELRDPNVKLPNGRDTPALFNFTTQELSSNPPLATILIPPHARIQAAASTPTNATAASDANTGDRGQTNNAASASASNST

[2] = target: Cyclin-dependent kinase 1 (Homo sapiens) (UniProt P06493); test: Inhibition of CDK1 at 100 uM
[3] = target: T1, Glycogen synthase kinase-3 beta; test: Inhibition of GSK3-beta by ATP competitive inhibition based assay
Summary of the method: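 GSK-3β enzyme velocity was measured with substrate across various ATP levels at increasing inhibitor concentrations. Mode of inhibition was read from Lineweaver–Burk double-reciprocal plots.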
Target sequence in this assay (P49841 whole entry, looked up): as the sequence (P49841 whole entry) above

[4] = target: T2, Protein kinase C alpha type (Homo sapiens, UniProt P17252); test: Inhibition of PKCalpha
Summary of the method: (§2)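 Counter-screen kinases (PKA, CSNK2, PKC, CDK1) were run under near-identical reaction conditions per the manufacturer's instructions, each with its own suitable substrate. Values are percent inhibition at a single 100 µM compound concentration, or IC50 in µM.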

[5] = Inhibition of CSNK2 at 100 uM
[6] = target: T2, Protein kinase C alpha type; test: Inhibition of PKCalpha at 100 uM
[7] = target: T1, Glycogen synthase kinase-3 beta; test: Inhibition of GSK3-beta at 10 uM by Z'-LYTE kinase assay; summary of the method: as §1
Target sequence in this assay (P49841 whole entry, looked up): as the sequence (P49841 whole entry) above

[8] = Inhibition of PKA at 100 uM
[9] = Inhibition of PKA; summary of the method: as §2
[10] = target: T1, Glycogen synthase kinase-3 beta; test: Inhibition of GSK3-beta in myoblasts assessed as beta-casein accumulation at 2 uM after 3 hrs by immunoblot; settings: in the assay text read “beta-catenin” for “beta-casein”
Summary of the method: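 C2C12 myoblasts plated at 5 × 10⁵ were exposed to compound at 2 µM for 3 h. Cells were lysed for total protein, run on SDS–PAGE and immunoblotted with anti-β-catenin antibody.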
Target sequence in this assay (P49841 whole entry, looked up): as the sequence (P49841 whole entry) above

Chain of Cyclin-dependent kinase 1 (Homo sapiens) (P06493 whole entry, looked up): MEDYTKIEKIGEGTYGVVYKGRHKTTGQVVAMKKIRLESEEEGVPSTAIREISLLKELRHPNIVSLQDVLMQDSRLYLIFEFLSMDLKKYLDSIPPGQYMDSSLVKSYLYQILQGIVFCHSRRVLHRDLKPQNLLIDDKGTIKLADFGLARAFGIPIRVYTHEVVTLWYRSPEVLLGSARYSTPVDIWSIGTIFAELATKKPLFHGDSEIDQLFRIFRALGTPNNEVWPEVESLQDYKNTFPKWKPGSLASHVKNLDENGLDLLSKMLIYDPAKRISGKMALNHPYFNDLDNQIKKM

| IC50 [1] | inhibition [2] | Activity [3] | IC50 [4] | inhibition [5] | inhibition [6] | inhibition [7] | inhibition [8] | IC50 [9] | Activity [10] | Structure (SMILES) |
| --- | --- | --- | --- | --- | --- | --- | --- | --- | --- | --- |
| 0.548 µM | 0% | Active | 5.8 µM | 17% | 84% | 74% | 35% | – | – | O=c1sn(-c2ccccc2)c(=O)n1CCCl |
| 0.539 µM | 15% | – | 4.1 µM | 21% | 93% | 65% | 75% | 17 µM | – | CCOC(=O)Cn1sc(=O)n(CC(=O)N2CCCCC2)c1=O |
| 7.15 µM | 15% | – | 13.8 µM | 30% | 88% | 65% | 30% | – | – | CCn1sc(=O)n(Cc2ccccc2)c1=O |
| 0.467 µM | 18% | Active | 5.3 µM | 21% | 89% | 84% | 87% | 2.2 µM | Active | CCOC(=O)Cn1sc(=O)n(-c2cccc(C(=O)OCC)c2)c1=O |
| 1.86 µM | 20% | – | 38.7 µM | 31% | 51% | 80% | 20% | – | – | O=c1sn(CCc2ccccc2)c(=O)n1Cc1ccc(F)cc1 |
| 1.01 µM | 12% | – | 48.3 µM | 36% | 78% | 75% | 81% | 6.9 µM | – | CCOC(=O)Cn1sc(=O)n(-c2ccc(C(=O)OCC)cc2)c1=O |
